Data taken from ChEMBL document CHEMBL4619723, “New CDK8 inhibitors as potential anti-leukemic agents - Design, synthesis and biological evaluation” (Bioorg Med Chem, 2020).
pEC50: −log10 of the molar value.

Legend:
[1] = target: NUAK family SNF1-like kinase 2 (Homo sapiens) (UniProt Q9H093); test: Inhibition of biotinylated ligand binding to wild-type human partial length SNARK (P22 to A333 residues) expressed in mammalian expression system at 50 nM measured after 1 hr by kinomescan assay relative to control
Summary of the method: (§1)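 Competition binding: kinase was bound to streptavidin beads carrying a biotinylated ligand, with test compound at 50 nM, in 20% SeaBlock, 0.17x PBS, 0.05% Tween 20 and 6 mM DTT for 1 h at rt with shaking. After washing, kinase was eluted with 0.5 μM free ligand and quantified by qPCR. Result is POC relative to the DMSO (100%) and control-compound (0%) references.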

[2] = tested on: MOLM-13; test: cells; conditions: Homo sapiens, MOLM-13, 48 h
[3] = target: Rho-associated protein kinase 2 (Homo sapiens) (UniProt O75116); test: Inhibition of biotinylated ligand binding to wild-type human partial length ROCK2 (M1 to T431 residues) expressed in mammalian expression system at 50 nM measured after 1 hr by kinomescan assay relative to control; summary of the method: as §1
[4] = target: Phosphatidylinositol 4-phosphate 5-kinase type-1 alpha (Homo sapiens) (UniProt Q99755); test: Inhibition of biotinylated ligand binding to wild-type human full length PIP5K1A (M1 to H562 residues) expressed in bacterial expression system at 50 nM measured after 1 hr by kinomescan assay relative to control
Summary of the method: (§2)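 Kinase-tagged T7 phage was grown in an E. coli BL21-derived host at 32 °C until lysis, and the lysate was clarified. Kinase was bound to streptavidin beads carrying a biotinylated ligand, with test compound at 50 nM (final DMSO), in binding buffer for 1 h at rt. Bound kinase was eluted and quantified by qPCR. Result is POC relative to the DMSO (100%) and control-compound (0%) references.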

[5] = target: Cyclin-dependent kinase 7 (Homo sapiens) (UniProt P50613); test: Inhibition of biotinylated ligand binding to wild-type human full length CDK7 (M1 to L344 residues) expressed in mammalian expression system at 50 nM measured after 1 hr by kinomescan assay relative to control; summary of the method: as §1
[6] = target: cGMP-dependent protein kinase 1 (Homo sapiens) (UniProt Q13976); test: Inhibition of biotinylated ligand binding to wild-type human partial length PRKG1 (L339 to F686 residues) expressed in bacterial expression system at 50 nM measured after 1 hr by kinomescan assay relative to control; summary of the method: as §2
[7] = target: Dual specificity protein kinase CLK4 (Homo sapiens) (UniProt Q9HAZ1); test: Inhibition of biotinylated ligand binding to wild-type human partial length CLK4 (R135 to K481 residues) expressed in bacterial expression system at 50 nM measured after 1 hr by kinomescan assay relative to control; summary of the method: as §2
[8] = target: Serine/threonine-protein kinase haspin (Homo sapiens) (UniProt Q8TF76); test: Inhibition of biotinylated ligand binding to wild-type human partial length HASPIN (I452 to K798 residues) expressed in mammalian expression system at 50 nM measured after 1 hr by kinomescan assay relative to control
[9] = target: SRSF protein kinase 3 (Homo sapiens) (UniProt Q9UPE1); test: Inhibition of biotinylated ligand binding to wild-type human partial length SRPK3 (P41 to P567 residues) expressed in bacterial expression system at 50 nM measured after 1 hr by kinomescan assay relative to control; summary of the method: as §2
[10] = target: Non-receptor tyrosine-protein kinase TNK1 (Homo sapiens) (UniProt Q13470); test: Inhibition of biotinylated ligand binding to wild-type human full length TNK1 (M1 to P661 residues) expressed in bacterial expression system at 50 nM measured after 1 hr by kinomescan assay relative to control; summary of the method: as §2
[11] = target: Cyclin-dependent kinase 8 (Homo sapiens, UniProt P49336); test: Inhibition of biotinylated ligand binding to wild-type human partial length CDK8 (M1 to T360 residues) expressed in Escherichia coli BL21 at 50 nM measured after 1 hr by kinomescan assay relative to control
Summary of the method: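 T7 phage-tagged kinase lysates from E. coli BL21 were mixed with streptavidin beads carrying biotinylated ligand and 50 nM compound. Incubated 1 h at room temperature with shaking, washed, then eluted 30 min with 0.5 μM non-biotinylated ligand. Kinase was quantified by qPCR. POC = (test − positive)/(DMSO − positive) ×100, with a control compound as positive.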

[12] = target: Serine/threonine-protein kinase PLK4 (Homo sapiens) (UniProt O00444); test: Inhibition of biotinylated ligand binding to wild-type human partial length PLK4 (M1 to S273 residues) expressed in mammalian expression system at 50 nM measured after 1 hr by kinomescan assay relative to control; summary of the method: as §1
[13] = target: Mitogen-activated protein kinase kinase kinase 2 (Homo sapiens) (UniProt Q9Y2U5); test: Inhibition of biotinylated ligand binding to wild-type human partial length MAP3K2 (S315 to H619 residues) expressed in mammalian expression system at 50 nM measured after 1 hr by kinomescan assay relative to control; summary of the method: as §1
[14] = target: BMP-2-inducible protein kinase (Homo sapiens) (UniProt Q9NSY1); test: Inhibition of biotinylated ligand binding to wild-type human partial length BIKE (S34 to N329 residues) expressed in bacterial expression system at 50 nM measured after 1 hr by kinomescan assay relative to control; summary of the method: as §2
[15] = target: Serine/threonine-protein kinase pim-2 (Homo sapiens) (UniProt Q9P1W9); test: Inhibition of biotinylated ligand binding to wild-type human partial length PIM2 (M1 to E291 residues) expressed in bacterial expression system at 50 nM measured after 1 hr by kinomescan assay relative to control
[16] = Selectivity ratio of EC50 for rat H9c2 cells to EC50 for human MV4-11 cells; assay type: toxicity; conditions: H9c2 cells versus MV4-11 cells, read-out: Ratio EC50
[17] = target: Serine/threonine-protein kinase LATS1 (Homo sapiens) (UniProt O95835); test: Inhibition of biotinylated ligand binding to wild-type human partial length LATS1 (Q678 to V1130 residues) expressed in bacterial expression system at 50 nM measured after 1 hr by kinomescan assay relative to control; summary of the method: as §2
[18] = target: Vascular endothelial growth factor receptor 3 (Homo sapiens) (UniProt P35916); test: Inhibition of biotinylated ligand binding to wild-type human partial length FLT4 (E821 to E1196 residues) expressed in bacterial expression system at 50 nM measured after 1 hr by kinomescan assay relative to control; summary of the method: as §2
[19] = target: 1-phosphatidylinositol 3-phosphate 5-kinase (Homo sapiens) (UniProt Q9Y2I7); test: Inhibition of biotinylated ligand binding to wild-type human partial length PIKFYVE (F1512 to C2098 residues) expressed in mammalian expression system at 50 nM measured after 1 hr by kinomescan assay relative to control
[20] = target: cAMP-dependent protein kinase catalytic subunit alpha (Homo sapiens) (UniProt P17612); test: Inhibition of biotinylated ligand binding to wild-type human partial length PKAC-alpha (G10 to F351 residues) expressed in bacterial expression system at 50 nM measured after 1 hr by kinomescan assay relative to control
[21] = target: Phosphatidylinositol 5-phosphate 4-kinase type-2 beta (Homo sapiens) (UniProt P78356); test: Inhibition of biotinylated ligand binding to wild-type human full length PIP5K2B (M1 to T416 residues) expressed in bacterial expression system at 50 nM measured after 1 hr by kinomescan assay relative to control; summary of the method: as §2

Sequence of Phosphatidylinositol 4-phosphate 5-kinase type-1 alpha (Homo sapiens) (Q99755 whole entry, the tested form may be a part): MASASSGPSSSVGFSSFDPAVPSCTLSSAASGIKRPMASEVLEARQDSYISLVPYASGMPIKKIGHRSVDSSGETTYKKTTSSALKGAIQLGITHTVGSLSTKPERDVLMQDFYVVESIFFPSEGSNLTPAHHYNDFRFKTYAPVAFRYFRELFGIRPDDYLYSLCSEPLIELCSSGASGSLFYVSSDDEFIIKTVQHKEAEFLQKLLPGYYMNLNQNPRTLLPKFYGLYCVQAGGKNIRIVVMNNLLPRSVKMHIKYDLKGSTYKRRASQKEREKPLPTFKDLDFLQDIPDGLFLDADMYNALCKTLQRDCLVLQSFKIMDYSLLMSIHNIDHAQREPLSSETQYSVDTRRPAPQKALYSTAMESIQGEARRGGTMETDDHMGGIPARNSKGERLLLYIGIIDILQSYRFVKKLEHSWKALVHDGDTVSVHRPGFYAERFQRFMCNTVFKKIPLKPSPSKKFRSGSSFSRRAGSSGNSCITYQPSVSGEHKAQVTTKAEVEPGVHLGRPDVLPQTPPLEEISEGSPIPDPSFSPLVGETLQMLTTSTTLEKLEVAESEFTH
Sequence of Mitogen-activated protein kinase kinase kinase 2 (Homo sapiens) (Q9Y2U5 whole entry, the tested form may be a part): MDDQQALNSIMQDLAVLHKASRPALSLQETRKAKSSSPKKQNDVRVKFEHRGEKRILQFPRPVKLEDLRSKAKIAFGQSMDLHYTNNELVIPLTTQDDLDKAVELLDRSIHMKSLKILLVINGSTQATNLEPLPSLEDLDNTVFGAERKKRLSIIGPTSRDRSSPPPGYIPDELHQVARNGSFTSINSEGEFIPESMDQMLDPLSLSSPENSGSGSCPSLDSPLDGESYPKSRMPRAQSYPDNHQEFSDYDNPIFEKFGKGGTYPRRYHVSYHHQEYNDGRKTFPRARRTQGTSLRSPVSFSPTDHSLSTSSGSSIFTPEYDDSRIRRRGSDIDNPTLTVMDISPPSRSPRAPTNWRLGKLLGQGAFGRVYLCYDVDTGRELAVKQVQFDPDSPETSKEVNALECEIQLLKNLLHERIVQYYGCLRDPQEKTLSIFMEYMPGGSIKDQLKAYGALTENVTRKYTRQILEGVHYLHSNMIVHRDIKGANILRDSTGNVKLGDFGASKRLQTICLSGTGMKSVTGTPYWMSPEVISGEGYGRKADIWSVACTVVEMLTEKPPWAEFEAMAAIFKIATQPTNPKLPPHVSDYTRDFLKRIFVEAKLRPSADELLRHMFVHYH
Sequence of 1-phosphatidylinositol 3-phosphate 5-kinase (Homo sapiens) (Q9Y2I7 whole entry, the tested form may be a part): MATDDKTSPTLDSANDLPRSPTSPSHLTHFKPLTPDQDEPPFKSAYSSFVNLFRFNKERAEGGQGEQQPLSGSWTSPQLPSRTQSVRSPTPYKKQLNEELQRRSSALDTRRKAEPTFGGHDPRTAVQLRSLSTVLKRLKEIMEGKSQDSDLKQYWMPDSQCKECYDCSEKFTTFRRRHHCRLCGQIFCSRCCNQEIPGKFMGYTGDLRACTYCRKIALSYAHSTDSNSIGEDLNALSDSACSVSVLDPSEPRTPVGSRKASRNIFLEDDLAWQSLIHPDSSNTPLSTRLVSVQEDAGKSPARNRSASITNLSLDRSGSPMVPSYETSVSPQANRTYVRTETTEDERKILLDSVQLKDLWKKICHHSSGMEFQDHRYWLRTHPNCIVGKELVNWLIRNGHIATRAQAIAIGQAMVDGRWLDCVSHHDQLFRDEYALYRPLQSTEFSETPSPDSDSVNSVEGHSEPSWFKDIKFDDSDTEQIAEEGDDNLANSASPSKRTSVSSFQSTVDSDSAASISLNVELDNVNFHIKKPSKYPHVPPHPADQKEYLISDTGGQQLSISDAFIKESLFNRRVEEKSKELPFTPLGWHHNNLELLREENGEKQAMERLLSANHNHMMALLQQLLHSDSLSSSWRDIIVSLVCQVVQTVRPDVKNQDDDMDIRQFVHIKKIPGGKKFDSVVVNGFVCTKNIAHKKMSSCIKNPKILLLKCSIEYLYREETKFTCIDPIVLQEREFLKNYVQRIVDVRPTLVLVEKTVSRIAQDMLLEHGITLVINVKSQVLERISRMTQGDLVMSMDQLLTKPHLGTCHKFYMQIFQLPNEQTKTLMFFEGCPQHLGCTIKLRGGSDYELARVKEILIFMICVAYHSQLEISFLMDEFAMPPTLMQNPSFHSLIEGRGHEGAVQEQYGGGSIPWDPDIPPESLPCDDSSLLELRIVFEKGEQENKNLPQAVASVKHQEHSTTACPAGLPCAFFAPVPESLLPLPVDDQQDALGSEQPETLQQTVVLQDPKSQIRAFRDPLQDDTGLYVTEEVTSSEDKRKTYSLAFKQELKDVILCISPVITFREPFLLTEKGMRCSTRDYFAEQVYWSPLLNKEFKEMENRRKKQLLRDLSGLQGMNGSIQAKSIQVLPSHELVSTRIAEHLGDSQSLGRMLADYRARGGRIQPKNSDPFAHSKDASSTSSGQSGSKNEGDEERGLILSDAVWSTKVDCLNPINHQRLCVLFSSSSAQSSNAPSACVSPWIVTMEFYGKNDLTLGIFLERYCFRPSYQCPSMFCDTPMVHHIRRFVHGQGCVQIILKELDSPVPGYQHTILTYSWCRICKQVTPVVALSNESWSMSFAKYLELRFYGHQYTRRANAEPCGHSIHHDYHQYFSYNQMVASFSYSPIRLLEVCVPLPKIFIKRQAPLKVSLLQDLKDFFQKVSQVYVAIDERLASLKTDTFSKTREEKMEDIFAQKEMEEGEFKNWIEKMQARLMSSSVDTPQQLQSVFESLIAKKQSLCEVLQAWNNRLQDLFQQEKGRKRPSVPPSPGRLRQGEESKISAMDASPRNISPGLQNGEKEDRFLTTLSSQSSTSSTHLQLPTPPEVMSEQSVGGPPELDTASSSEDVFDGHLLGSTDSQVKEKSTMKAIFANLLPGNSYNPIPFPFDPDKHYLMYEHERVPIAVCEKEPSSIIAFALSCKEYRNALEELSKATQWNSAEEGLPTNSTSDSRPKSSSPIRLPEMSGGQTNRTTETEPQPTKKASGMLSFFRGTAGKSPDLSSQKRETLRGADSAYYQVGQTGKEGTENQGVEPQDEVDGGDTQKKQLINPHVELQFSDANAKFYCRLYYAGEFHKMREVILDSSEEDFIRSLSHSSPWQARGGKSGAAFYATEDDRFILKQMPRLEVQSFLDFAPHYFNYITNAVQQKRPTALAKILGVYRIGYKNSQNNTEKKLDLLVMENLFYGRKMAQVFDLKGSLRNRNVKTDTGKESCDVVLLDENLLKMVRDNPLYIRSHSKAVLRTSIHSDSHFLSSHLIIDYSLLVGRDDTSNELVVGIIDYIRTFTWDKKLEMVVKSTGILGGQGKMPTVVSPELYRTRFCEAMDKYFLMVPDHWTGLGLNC
Sequence of BMP-2-inducible protein kinase (Homo sapiens) (Q9NSY1 whole entry, looked up, the tested form may be a part): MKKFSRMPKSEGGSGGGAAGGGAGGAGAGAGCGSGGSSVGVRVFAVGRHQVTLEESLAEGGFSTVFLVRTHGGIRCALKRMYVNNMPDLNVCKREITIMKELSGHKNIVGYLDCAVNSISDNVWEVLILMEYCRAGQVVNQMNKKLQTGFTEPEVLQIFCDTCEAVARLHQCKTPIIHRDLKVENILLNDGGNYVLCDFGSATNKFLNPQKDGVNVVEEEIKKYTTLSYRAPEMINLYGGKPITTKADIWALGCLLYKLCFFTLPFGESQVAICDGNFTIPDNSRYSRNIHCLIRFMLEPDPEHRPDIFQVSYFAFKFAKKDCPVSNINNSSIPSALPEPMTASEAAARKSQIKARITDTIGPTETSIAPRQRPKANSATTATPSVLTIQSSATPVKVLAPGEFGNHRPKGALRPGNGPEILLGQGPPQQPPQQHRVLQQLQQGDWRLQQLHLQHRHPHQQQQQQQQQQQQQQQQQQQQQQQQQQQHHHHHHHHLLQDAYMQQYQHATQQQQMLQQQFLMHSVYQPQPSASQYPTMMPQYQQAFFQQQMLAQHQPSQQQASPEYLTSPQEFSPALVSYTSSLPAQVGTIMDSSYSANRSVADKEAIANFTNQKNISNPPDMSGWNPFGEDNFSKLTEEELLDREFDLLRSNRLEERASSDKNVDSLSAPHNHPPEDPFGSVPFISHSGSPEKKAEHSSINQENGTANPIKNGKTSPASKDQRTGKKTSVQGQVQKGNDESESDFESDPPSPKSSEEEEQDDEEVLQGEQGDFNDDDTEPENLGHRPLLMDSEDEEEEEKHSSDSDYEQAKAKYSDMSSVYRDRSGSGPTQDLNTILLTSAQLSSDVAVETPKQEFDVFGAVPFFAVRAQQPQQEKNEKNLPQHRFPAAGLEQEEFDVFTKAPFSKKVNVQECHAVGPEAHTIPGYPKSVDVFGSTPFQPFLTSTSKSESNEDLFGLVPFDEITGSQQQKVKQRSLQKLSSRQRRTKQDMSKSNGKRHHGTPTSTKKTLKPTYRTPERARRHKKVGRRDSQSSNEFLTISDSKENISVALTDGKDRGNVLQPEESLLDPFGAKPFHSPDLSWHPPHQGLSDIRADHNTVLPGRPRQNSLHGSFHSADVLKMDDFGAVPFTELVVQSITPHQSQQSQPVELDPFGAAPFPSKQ
Sequence of Cyclin-dependent kinase 8 (P49336 whole entry, the tested form may be a part): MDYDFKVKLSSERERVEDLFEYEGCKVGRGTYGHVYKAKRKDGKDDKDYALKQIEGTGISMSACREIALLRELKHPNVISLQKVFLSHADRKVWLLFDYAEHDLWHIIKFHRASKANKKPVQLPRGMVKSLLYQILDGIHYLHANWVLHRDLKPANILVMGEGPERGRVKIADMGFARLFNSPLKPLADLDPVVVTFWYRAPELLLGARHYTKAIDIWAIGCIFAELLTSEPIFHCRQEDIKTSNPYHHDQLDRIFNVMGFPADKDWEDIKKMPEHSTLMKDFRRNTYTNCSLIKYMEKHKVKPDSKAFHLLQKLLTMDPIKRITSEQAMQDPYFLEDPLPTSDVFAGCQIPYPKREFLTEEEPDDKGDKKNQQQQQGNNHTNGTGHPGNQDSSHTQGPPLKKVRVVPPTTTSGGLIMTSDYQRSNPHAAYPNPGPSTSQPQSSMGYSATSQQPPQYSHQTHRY

## CN(C)[C@@H]1CC[C@@]2(C)[C@@H](CC[C@@H]3[C@@H]2CC[C@]2(C)C(c4cccc5cnccc45)=CC[C@@H]32)C1
[1]
  inhibition: > 80%
[2]
  pEC50: 5.23
[3]
  inhibition: > 80%
[4]
  inhibition: > 80%
[5]
  inhibition: > 80%
[6]
  inhibition: > 80%
[7]
  inhibition: > 80%
[8]
  inhibition: > 80%
[9]
  inhibition: > 80%
[10]
  inhibition: > 80%
[11]
  inhibition: > 80%
[12]
  inhibition: > 80%
[13]
  inhibition: > 80%
[14]
  inhibition: > 80%
[15]
  inhibition: > 80%
[16]
  selectivity ratio: 3 to 4
[17]
  inhibition: > 80%
[18]
  inhibition: > 80%
[19]
  inhibition: > 80%
[20]
  inhibition: > 80%
[21]
  inhibition: > 80%
